From ChEMBL document CHEMBL1141484, “Radiosyntheses of two positron emission tomography probes: [11C]Oseltamivir and its active metabolite [11C]Ro 64-0802” (Bioorg Med Chem Lett, 2008)

Test: Ratio of drug level in brain to blood in iv dosed mouse
Format: ADME, organism-based
Conditions: brain/whole blood, read-out: BBR
Method in brief: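 Brain/blood radioactivity ratio was taken from decay-corrected %ID/g tissue in whole brain and blood. Samples came from male Wister mice (30 g, 7 weeks) given the 11C tracer iv by tail vein (average 20 MBq/400 µL). Mice were sacrificed at 1–60 min after injection, three per time point.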

Row | Kp | Compound
1 | 0.07 | CCOC(=O)C1=C[C@@H](OC(CC)CC)[C@H](N[11C](C)=O)[C@@H](N)C1
2 | 0.06 | CCC(CC)O[C@@H]1C=C(C(=O)O)C[C@H](N)[C@H]1N[11C](C)=O
